From ChEMBL document CHEMBL3045504, “Activity of 1,4-benzoquinones against formosan subterranean termites (Coptotermes formosanus)” (2008)

Assays:
Assay type in all cases: functional
Coptotermes formosanus [1] = experiment: Antifeedant activity against Coptotermes formosanus placed on 1 % wt/wt compound treated filter paper assessed as filter paper consumption measured 21 days post compound exposure (reference value: 54.4 +/- 20.7 mg)
Coptotermes formosanus [2] = experiment: Termiticidal activity against Coptotermes formosanus placed on 1 % wt/wt compound treated filter paper assessed as termite mortality measured 11 days post compound exposure
Coptotermes formosanus [3] = experiment: Termiticidal activity against Coptotermes formosanus placed on 1 % wt/wt compound treated filter paper assessed as termite mortality measured 3 days post compound exposure
Coptotermes formosanus [4] = experiment: Termiticidal activity against Coptotermes formosanus placed on 1 % wt/wt compound treated filter paper assessed as termite mortality measured 21 days post compound exposure
Coptotermes formosanus [5] = experiment: Termiticidal activity against Coptotermes formosanus placed on 0.001 % wt/wt compound treated filter paper assessed as termite mortality measured 11 days post compound exposure
How it was run: (§1)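 Treated filter paper disks moistened with 100 µL water; 20 C. formosanus workers (third instar or greater) plus 1 soldier per dish from field colonies kept on spruce, ca. 100% RH, 26.6 °C. Daily mortality scored for 3 weeks; cumulative percent mortality from four replicates, each a different colony; water-only controls; ANOVA, protected Fisher LSD (P < 0.05) after arcsine square-root transform.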

Coptotermes formosanus [6] = experiment: Termiticidal activity against Coptotermes formosanus placed on 0.1 % wt/wt compound treated filter paper assessed as termite mortality measured 17 days post compound exposure; how it was run: as §1
Coptotermes formosanus [7] = experiment: Termiticidal activity against Coptotermes formosanus placed on 0.001 % wt/wt compound treated filter paper assessed as termite mortality measured 6 days post compound exposure; how it was run: as §1
Coptotermes formosanus [8] = experiment: Termiticidal activity against Coptotermes formosanus placed on 0.05 % wt/wt compound treated filter paper assessed as termite mortality measured 21 days post compound exposure; how it was run: as §1
Coptotermes formosanus [9] = experiment: Termiticidal activity against Coptotermes formosanus placed on 0.1 % wt/wt compound treated filter paper assessed as termite mortality measured 6 days post compound exposure; how it was run: as §1
Coptotermes formosanus [10] = experiment: Termiticidal activity against Coptotermes formosanus placed on 0.05 % wt/wt compound treated filter paper assessed as termite mortality measured 9 days post compound exposure; how it was run: as §1
Coptotermes formosanus [11] = experiment: Termiticidal activity against Coptotermes formosanus placed on 0.01 % wt/wt compound treated filter paper assessed as termite mortality measured 17 days post compound exposure; how it was run: as §1
Coptotermes formosanus [12] = experiment: Termiticidal activity against Coptotermes formosanus placed on 0.1 % wt/wt compound treated filter paper assessed as termite mortality measured 9 days post compound exposure; how it was run: as §1
Coptotermes formosanus [13] = experiment: Termiticidal activity against Coptotermes formosanus placed on 0.001 % wt/wt compound treated filter paper assessed as termite mortality measured 17 days post compound exposure; how it was run: as §1
Coptotermes formosanus [14] = experiment: Termiticidal activity against Coptotermes formosanus placed on 0.5 % wt/wt compound treated filter paper assessed as termite mortality measured 6 days post compound exposure; how it was run: as §1
Coptotermes formosanus [15] = experiment: Antifeedant activity against Coptotermes formosanus placed on 0.1 % wt/wt compound treated filter paper assessed as filter paper consumption measured 21 days post compound exposure (reference value: 44.6 +/- 0.0 mg)
Coptotermes formosanus [16] = experiment: Antifeedant activity against Coptotermes formosanus placed on 0.5 % wt/wt compound treated filter paper assessed as filter paper consumption measured 21 days post compound exposure (reference value: 44.6 +/- 0.0 mg)
Coptotermes formosanus [17] = experiment: Termiticidal activity against Coptotermes formosanus placed on 0.05 % wt/wt compound treated filter paper assessed as termite mortality measured 11 days post compound exposure; how it was run: as §1
Coptotermes formosanus [18] = experiment: Termiticidal activity against Coptotermes formosanus placed on 0.01 % wt/wt compound treated filter paper assessed as termite mortality measured 13 days post compound exposure; how it was run: as §1
Coptotermes formosanus [19] = experiment: Termiticidal activity against Coptotermes formosanus placed on 0.5 % wt/wt compound treated filter paper assessed as termite mortality measured 9 days post compound exposure; how it was run: as §1
Coptotermes formosanus [20] = experiment: Termiticidal activity against Coptotermes formosanus placed on 0.001 % wt/wt compound treated filter paper assessed as termite mortality measured 9 days post compound exposure; how it was run: as §1
Coptotermes formosanus [21] = experiment: Termiticidal activity against Coptotermes formosanus placed on 0.5 % wt/wt compound treated filter paper assessed as termite mortality measured 17 days post compound exposure; how it was run: as §1
Coptotermes formosanus [22] = experiment: Antifeedant activity against Coptotermes formosanus placed on 0.001 % wt/wt compound treated filter paper assessed as filter paper consumption measured 21 days post compound exposure (reference value: 44.6 +/- 0.0 mg)
Coptotermes formosanus [23] = experiment: Termiticidal activity against Coptotermes formosanus placed on 0.05 % wt/wt compound treated filter paper assessed as termite mortality measured 17 days post compound exposure; how it was run: as §1
Coptotermes formosanus [24] = experiment: Termiticidal activity against Coptotermes formosanus placed on 0.5 % wt/wt compound treated filter paper assessed as termite mortality measured 13 days post compound exposure; how it was run: as §1
Coptotermes formosanus [25] = experiment: Termiticidal activity against Coptotermes formosanus placed on 0.05 % wt/wt compound treated filter paper assessed as termite mortality measured 13 days post compound exposure; how it was run: as §1
Coptotermes formosanus [26] = experiment: Termiticidal activity against Coptotermes formosanus placed on 0.1 % wt/wt compound treated filter paper assessed as termite mortality measured 11 days post compound exposure; how it was run: as §1
Coptotermes formosanus [27] = experiment: Termiticidal activity against Coptotermes formosanus placed on 0.01 % wt/wt compound treated filter paper assessed as termite mortality measured 11 days post compound exposure; how it was run: as §1
Coptotermes formosanus [28] = experiment: Termiticidal activity against Coptotermes formosanus placed on 0.01 % wt/wt compound treated filter paper assessed as termite mortality measured 9 days post compound exposure; how it was run: as §1
Coptotermes formosanus [29] = experiment: Termiticidal activity against Coptotermes formosanus placed on 0.05 % wt/wt compound treated filter paper assessed as termite mortality measured 6 days post compound exposure; how it was run: as §1
Coptotermes formosanus [30] = experiment: Antifeedant activity against Coptotermes formosanus placed on 0.01 % wt/wt compound treated filter paper assessed as filter paper consumption measured 21 days post compound exposure (reference value: 44.6 +/- 0.0 mg)
Coptotermes formosanus [31] = experiment: Termiticidal activity against Coptotermes formosanus placed on 0.001 % wt/wt compound treated filter paper assessed as termite mortality measured 21 days post compound exposure; how it was run: as §1
Coptotermes formosanus [32] = experiment: Termiticidal activity against Coptotermes formosanus placed on 0.01 % wt/wt compound treated filter paper assessed as termite mortality measured 21 days post compound exposure; how it was run: as §1
Coptotermes formosanus [33] = experiment: Termiticidal activity against Coptotermes formosanus placed on 0.5 % wt/wt compound treated filter paper assessed as termite mortality measured 11 days post compound exposure; how it was run: as §1
Coptotermes formosanus [34] = experiment: Termiticidal activity against Coptotermes formosanus placed on 0.001 % wt/wt compound treated filter paper assessed as termite mortality measured 13 days post compound exposure; how it was run: as §1
Coptotermes formosanus [35] = experiment: Antifeedant activity against Coptotermes formosanus placed on 0.05 % wt/wt compound treated filter paper assessed as filter paper consumption measured 21 days post compound exposure (reference value: 44.6 +/- 0.0 mg)
Coptotermes formosanus [36] = experiment: Termiticidal activity against Coptotermes formosanus placed on 0.01 % wt/wt compound treated filter paper assessed as termite mortality measured 6 days post compound exposure; how it was run: as §1
Coptotermes formosanus [37] = experiment: Termiticidal activity against Coptotermes formosanus placed on 0.5 % wt/wt compound treated filter paper assessed as termite mortality measured 21 days post compound exposure; how it was run: as §1
Coptotermes formosanus [38] = experiment: Antifeedant activity against Coptotermes formosanus placed on 1 % wt/wt compound treated filter paper assessed as filter paper consumption measured 21 days post compound exposure (reference value: 15.9 +/- 10.4 mg)
Coptotermes formosanus [39] = experiment: Termiticidal activity against Coptotermes formosanus placed on 0.1 % wt/wt compound treated filter paper assessed as termite mortality measured 13 days post compound exposure; how it was run: as §1
Coptotermes formosanus [40] = experiment: Termiticidal activity against Coptotermes formosanus placed on 0.1 % wt/wt compound treated filter paper assessed as termite mortality measured 21 days post compound exposure; how it was run: as §1
Coptotermes formosanus [41] = experiment: Antifeedant activity against Coptotermes formosanus placed on 1 % wt/wt compound treated filter paper assessed as filter paper consumption measured 21 days post compound exposure (reference value: 85 +/- 15.1 mg)
Coptotermes formosanus [42] = experiment: Antifeedant activity against Coptotermes formosanus placed on 0.1 % wt/wt compound treated filter paper assessed as filter paper consumption measured 21 days post compound exposure (reference value: 54.4 +/- 20.7 mg)
Coptotermes formosanus [43] = experiment: Antifeedant activity against Coptotermes formosanus placed on 0.01 % wt/wt compound treated filter paper assessed as filter paper consumption measured 21 days post compound exposure
Coptotermes formosanus [44] = experiment: Antifeedant activity against Coptotermes formosanus placed on 0.5 % wt/wt compound treated filter paper assessed as filter paper consumption measured 21 days post compound exposure (reference value: 54.4 +/- 20.7 mg)
Coptotermes formosanus [45] = experiment: Antifeedant activity against Coptotermes formosanus placed on 0.05 % wt/wt compound treated filter paper assessed as filter paper consumption measured 21 days post compound exposure
Coptotermes formosanus [46] = experiment: Antifeedant activity against Coptotermes formosanus placed on 0.001 % wt/wt compound treated filter paper assessed as filter paper consumption measured 21 days post compound exposure

SMILES | mortality (Coptotermes formosanus [2]) [%] | mortality (Coptotermes formosanus [3]) [%] | mortality (Coptotermes formosanus [4]) [%] | mortality (Coptotermes formosanus [5]) [%] | mortality (Coptotermes formosanus [6]) [%] | mortality (Coptotermes formosanus [7]) [%] | mortality (Coptotermes formosanus [8]) [%] | mortality (Coptotermes formosanus [9]) [%] | mortality (Coptotermes formosanus [10]) [%] | mortality (Coptotermes formosanus [11]) [%] | mortality (Coptotermes formosanus [12]) [%] | mortality (Coptotermes formosanus [13]) [%] | mortality (Coptotermes formosanus [14]) [%] | mortality (Coptotermes formosanus [17]) [%] | mortality (Coptotermes formosanus [18]) [%] | mortality (Coptotermes formosanus [19]) [%] | mortality (Coptotermes formosanus [20]) [%] | mortality (Coptotermes formosanus [21]) [%] | mortality (Coptotermes formosanus [23]) [%] | mortality (Coptotermes formosanus [24]) [%] | further results
CC1=CC(=O)C(C)=C(C)C1=O | 18.3 | 0 | 36.7 |  |  |  |  |  |  |  |  |  |  |  |  |  |  |  |  |  | Activity (Coptotermes formosanus [1]): 55.4 mg
CCCCCC1=CC(=O)C=C(OC)C1=O [Primin] | 100 | 87.5 | 100 | 0 | 40 | 0 | 25 | 21.7 | 3.3 | 10 | 21.7 | 1.7 | 56.7 | 3.3 | 5 | 80 | 0 | 100 | 8.3 | 96.7 | Activity (Coptotermes formosanus [15]): 26.8 mg; Activity (Coptotermes formosanus [16]): 4.9 mg; Activity (Coptotermes formosanus [22]): 48.8 mg; mortality (Coptotermes formosanus [25]): 5%; mortality (Coptotermes formosanus [26]): 28.3%; mortality (Coptotermes formosanus [27]): 0%; mortality (Coptotermes formosanus [28]): 0%; mortality (Coptotermes formosanus [29]): 3.3%; Activity (Coptotermes formosanus [30]): 48.4 mg; mortality (Coptotermes formosanus [31]): 8.3%; mortality (Coptotermes formosanus [32]): 21.7%; mortality (Coptotermes formosanus [33]): 91.7%; mortality (Coptotermes formosanus [34]): 0%; Activity (Coptotermes formosanus [35]): 42.2 mg; mortality (Coptotermes formosanus [36]): 0%; mortality (Coptotermes formosanus [37]): 100%; Activity (Coptotermes formosanus [38]): 0.1 mg; mortality (Coptotermes formosanus [39]): 36.7%; mortality (Coptotermes formosanus [40]): 50%
CC1=CC(=O)C(C(C)C)=CC1=O [THYMOQUINONE] | 100 | 100 | 100 | 1.7 | 8.3 | 0 | 8.3 | 0 | 0 | 5 | 1.7 | 5 | 1.7 | 0 | 5 | 6.7 | 1.7 | 11.7 | 6.7 | 10 | Activity (Coptotermes formosanus [41]): 0 mg; Activity (Coptotermes formosanus [42]): 83.5 mg; Activity (Coptotermes formosanus [43]): 75.4 mg; mortality (Coptotermes formosanus [25]): 6.7%; mortality (Coptotermes formosanus [26]): 1.7%; mortality (Coptotermes formosanus [27]): 3.3%; Activity (Coptotermes formosanus [44]): 93.1 mg; mortality (Coptotermes formosanus [28]): 3.3%; mortality (Coptotermes formosanus [29]): 0%; mortality (Coptotermes formosanus [31]): 5%; mortality (Coptotermes formosanus [32]): 11.7%; mortality (Coptotermes formosanus [33]): 6.7%; mortality (Coptotermes formosanus [34]): 1.7%; mortality (Coptotermes formosanus [36]): 0%; mortality (Coptotermes formosanus [37]): 18.3%; Activity (Coptotermes formosanus [45]): 74 mg; Activity (Coptotermes formosanus [46]): 80.6 mg; mortality (Coptotermes formosanus [39]): 6.7%; mortality (Coptotermes formosanus [40]): 8.3%
